Source: PubChem (several laboratories)
PLC-gamma1 inh – blocks human PLC-gamma1 enzyme activity. P19174. purified PLC-gamma1, fluorogenic substrate, fluorescence. inhibition, % at 12.2 µM. 0.84% of 370,000 active. AID 720700; in the data active = inhibition above about 9.5%
Target sequence (P19174 whole entry, looked up): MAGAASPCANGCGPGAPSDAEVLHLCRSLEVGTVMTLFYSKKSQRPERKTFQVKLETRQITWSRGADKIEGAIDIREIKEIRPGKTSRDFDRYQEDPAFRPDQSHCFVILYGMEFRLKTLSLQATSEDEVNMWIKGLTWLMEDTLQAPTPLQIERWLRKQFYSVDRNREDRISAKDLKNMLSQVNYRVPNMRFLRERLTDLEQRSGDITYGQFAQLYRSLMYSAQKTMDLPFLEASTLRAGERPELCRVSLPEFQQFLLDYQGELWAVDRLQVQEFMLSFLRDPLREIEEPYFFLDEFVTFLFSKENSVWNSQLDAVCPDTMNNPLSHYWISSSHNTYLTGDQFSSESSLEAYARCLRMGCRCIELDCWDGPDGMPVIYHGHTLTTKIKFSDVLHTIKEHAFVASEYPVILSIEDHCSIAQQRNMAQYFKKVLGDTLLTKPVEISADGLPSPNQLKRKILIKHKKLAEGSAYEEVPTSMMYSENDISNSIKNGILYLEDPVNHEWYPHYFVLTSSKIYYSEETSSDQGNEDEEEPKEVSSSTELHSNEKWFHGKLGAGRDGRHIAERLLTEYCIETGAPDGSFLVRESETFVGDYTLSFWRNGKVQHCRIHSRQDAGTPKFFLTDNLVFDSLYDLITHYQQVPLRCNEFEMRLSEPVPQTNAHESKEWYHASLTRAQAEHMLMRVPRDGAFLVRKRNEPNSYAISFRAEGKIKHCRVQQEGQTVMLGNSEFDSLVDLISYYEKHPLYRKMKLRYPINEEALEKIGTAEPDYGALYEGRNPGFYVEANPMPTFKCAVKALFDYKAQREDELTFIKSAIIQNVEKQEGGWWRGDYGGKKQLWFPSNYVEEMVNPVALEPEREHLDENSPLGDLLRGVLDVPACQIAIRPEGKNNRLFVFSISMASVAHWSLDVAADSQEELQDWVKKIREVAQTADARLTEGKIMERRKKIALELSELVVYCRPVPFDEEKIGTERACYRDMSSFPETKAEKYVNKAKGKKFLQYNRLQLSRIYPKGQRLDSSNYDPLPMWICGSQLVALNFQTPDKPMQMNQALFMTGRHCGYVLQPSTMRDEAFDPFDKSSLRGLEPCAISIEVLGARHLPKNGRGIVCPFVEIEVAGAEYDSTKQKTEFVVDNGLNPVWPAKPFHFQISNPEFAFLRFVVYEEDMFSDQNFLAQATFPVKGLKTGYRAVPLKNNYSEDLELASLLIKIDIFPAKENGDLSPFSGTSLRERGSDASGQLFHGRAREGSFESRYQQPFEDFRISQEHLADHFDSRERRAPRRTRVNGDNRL
IMP-1 inhibitor – inhibitors of Pseudomonas aeruginosa IMP-1 metallo-beta-lactamase; purified IMP-1, nitrocefin hydrolysis, epi-absorbance fluorescence; 0.45% of 290,000 active; inhibition, % at 5.6 µM;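 active = inhibition above the mean plus 3 SD of all compounds in the same screening run, cut at about 4.5% in these data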;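 note: 0% = IMP-1 with DMSO and 100% = DMSO wells lacking enzyme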
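System: Purified IMP-1 | Read-out basis: Percent enzyme inhibition | Controls: IMP-1 with DMSO as 0%, enzyme-free DMSO as 100% | Replicates: One well per compound | Doses: 5.6 µM nominal single concentration | Detection: Epi-absorbance fluorescence, 480 nm excitation, 530 nm emission | Incubation: 25 °C, 15 min preincubation, 25 min reaction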
PvdQ acylase – blocks Pseudomonas aeruginosa PvdQ acylase activity. purified PvdQ acylase, fluorescence plate reader. inhibition, % at 10 µM. 0.063% of 340,000 active. AID 488965; in the data active = inhibition above about 30%, passing the limit was not always enough;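 note: 0% = vehicle neutral wells and 100% = reference inhibitor wells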
PLC-beta3 inh – blocks human PLC-beta3 enzyme activity. 0.18% of 370,000 active. Purified PLC-beta3, fluorogenic substrate, fluorescence. Q01970. inhibition, % at 12.2 µM;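 note: 0% = median of compound wells on plate and 100% = full blocker control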
VIM-2 inhibitor – blocks Pseudomonas aeruginosa VIM-2 metallo-beta-lactamase; purified VIM-2, nitrocefin hydrolysis, epi-absorbance fluorescence; inhibition, % at 5.6 µM; 0.89% of 290,000 active;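 active = inhibition above the mean of all tested compounds plus 3 SD, cutoff set per screening run, cut at about 7.5% in these data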;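 note: red hydrolysis product quenches plate fluorescence so inhibitors raise well fluorescence; 0% = enzyme with DMSO and 100% = DMSO without enzyme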
PLCg1 ctr – PLC-gamma1 inhibition, counter-screen for PLC-beta3 hits; shares compounds with PLC-gamma1 inh; purified PLC-gamma1, fluorogenic substrate, fluorescence; inhibition, % at 12.3 µM; 3.1% of 3,300 active; in the data active = inhibition above about 9.5%
PLCb3 confirm – confirmation of human PLC-beta3 inhibitors; purified PLC-beta3, fluorogenic substrate fluorescence; 1% of 3,300 active; shares compounds with PLC-gamma1 inh; inhibition, % at 12.3 µM
Numbers without * were called inactive. A selection: hits, their analogues and other compounds. The true share with any hit is near 2%. Cut-off read from the data, not from the text of the source, unless noted: active = inhibition above about 11%; inactive = the rest.

For CN(C)c1ccnc2sc3c(SCc4ccc(Cl)cc4)ncnc3c12 the results were PLC-gamma1 inh -5.5, IMP-1 inhibitor -2.4, PvdQ acylase -9.0, PLC-beta3 inh -5.0 and VIM-2 inhibitor -2.4.
For COc1cc(CN(C)CCc2ccccn2)cc(OC)c1OC the results were PLC-gamma1 inh -0.1, IMP-1 inhibitor -1.0, PvdQ acylase -14.6, PLC-beta3 inh 2.5 and VIM-2 inhibitor -0.2.
`O=C(NC1CCCC1)C(c1cccnc1)N(C(=O)c1csnn1)c1ccc(F)cc1` (stereo unspecified) gave PLC-gamma1 inh 9.7*, IMP-1 inhibitor -3.6, PvdQ acylase -12.7, PLC-beta3 inh -5.1, VIM-2 inhibitor -2.6, PLCg1 ctr -0.7 and PLCb3 confirm 5.0.
Screening Cc1cc2c(c(=O)o1)[C@@]1(C(=O)N(C)c3ccc([N+](=O)[O-])cc31)C1=C(CCCC1=O)O2 returned PLC-gamma1 inh 9.5*, PLC-beta3 inh 10.4, PLCg1 ctr -1.6 and PLCb3 confirm 0.9.
COc1cc(C=Nn2c(-c3ccc(F)cc3)n[nH]c2=S)ccc1OCc1ccccc1 was read as PLC-gamma1 inh -0.8 and PLC-beta3 inh -3.5.
`CCOC(=O)Cc1csc(NC(=O)CCc2ccccc2)n1` gave PLC-gamma1 inh 2.1, IMP-1 inhibitor -1.2, PvdQ acylase -9.2, PLC-beta3 inh -6.5 and VIM-2 inhibitor -0.8.
`C=CCn1c(SCC(=O)Nc2ccccc2-c2ccccc2)nnc1-c1ccccc1` gave PLC-gamma1 inh 13.2*, PLC-beta3 inh 9.8, PLCg1 ctr -0.9 and PLCb3 confirm 1.6.
O=C(c1cnsn1)N1CCN(c2ccccc2)CC1 was read as PLC-gamma1 inh 7.0, IMP-1 inhibitor -4.4, PvdQ acylase 8.7, PLC-beta3 inh 10.9*, VIM-2 inhibitor -0.6, PLCg1 ctr -1.4 and PLCb3 confirm 1.3.
`Cn1c(SCc2ccc(C(C)(C)C)cc2)nnc1-c1ccco1` gave PLC-gamma1 inh 0.5 and PLC-beta3 inh 1.0.
`CN1C(=O)c2cc(NS(=O)(=O)c3ccc(F)cc3)ccc2OC[C@H]2O[C@@H](CC(=O)NCC(F)(F)F)CC[C@@H]21` gave PLC-gamma1 inh 12.3*, PLC-beta3 inh 6.5, PLCg1 ctr 13.0* and PLCb3 confirm 16.7*.
For Cc1nn(-c2ccccc2)c2sc(C(=O)N3CCN(Cc4ccc(F)cc4)CC3)cc12 the results were PLC-gamma1 inh -2.6 and PLC-beta3 inh -9.4.
Cc1ccc(S(=O)(=O)N2CCN(c3ccnc4cc(Cl)ccc34)CC2)cc1C was read as PLC-gamma1 inh -7.8, IMP-1 inhibitor -1.7, PvdQ acylase -8.3, PLC-beta3 inh -9.6 and VIM-2 inhibitor -0.6.
Cc1cccc(OCC(O)Cn2c(=N)n(Cc3ccccc3)c3ccccc32)c1 (stereo unspecified) was read as PLC-gamma1 inh 11.6*, IMP-1 inhibitor 0.2, PvdQ acylase -7.9, PLC-beta3 inh 0.9, VIM-2 inhibitor 0.3, PLCg1 ctr 0.3 and PLCb3 confirm -6.2.
For Fc1ccc(-c2csc3ncnc(N4CCN(c5ccccc5)CC4)c23)cc1 the results were PLC-gamma1 inh -0.5, IMP-1 inhibitor 0.2, PvdQ acylase 10.1, PLC-beta3 inh -6.9 and VIM-2 inhibitor -1.0.
COc1ccc(CC(=O)NNC(=O)CSc2nnc(Cc3ccc(OC)cc3)n2-c2ccccc2)cc1 was read as PLC-gamma1 inh -2.6, IMP-1 inhibitor 0.2, PvdQ acylase -2.1, PLC-beta3 inh -0.1 and VIM-2 inhibitor -3.6.
Screening COc1ccccc1C(=O)Nc1ccccc1N1CCN(S(C)(=O)=O)CC1 returned PLC-gamma1 inh 11.3*, IMP-1 inhibitor -3.5, PvdQ acylase -9.3, PLC-beta3 inh 8.2, VIM-2 inhibitor -6.0, PLCg1 ctr 8.8 and PLCb3 confirm 3.1.
For CC(C)(C)C(=O)OCc1cn(-c2ccccc2)nn1 the results were PLC-gamma1 inh 11.3*, IMP-1 inhibitor -2.5, PvdQ acylase -22.7, PLC-beta3 inh 5.7, VIM-2 inhibitor -3.5, PLCg1 ctr -4.8 and PLCb3 confirm -3.2.
Screening C[C@H]1[C@@H](NC(=O)c2cccc(N(C)C)c2)CC[C@@]23CCCN2C(=O)CCC[C@@H]13 returned PLC-gamma1 inh -80.5 and PLC-beta3 inh -102.7.
